Source: PubChem BioAssay (several laboratories)
rCAG binder: binds r(CAG) RNA repeats; r(CAG) RNA repeat, TO-PRO-1 dye displacement fluorescence; inhibition, % at 3 µM; 370,000 compounds, 1.3% hits;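 active = inhibition above the plate cutoff, the mean of all test compounds on that plate plus 3 SD, cut at about 35% in these data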;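 note: 0% = DMSO alone and 100% = 100 µM mitoxantrone as full dye displacement; higher means more dye released from RNA so lower well fluorescence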
PG9 Ab binder: small molecules binding HIV-1 gp120 antibody PG9; TR-FRET gp120-PG9 antibody binding; inhibition, % at 6.7 µM; 360,000 compounds, 0.43% hits; AID 624416; in the data active = inhibition above about 8.5%
NR2E3 ag-1: agonists of human NR2E3 nuclear receptor. Q9Y5X4. CHO-S Gal4-NCOR/VP16-NR2E3 two-hybrid, luciferase. inhibition of corepressor binding, % at 3.98 µM. 360,000 compounds, 0.35% hits;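 active = inhibition above the mean of all tested compounds plus 3 SD, cut at about 70% in these data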;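 note: 0% = DMSO with NR2E3 transfected cells and 100% = cells lacking NR2E3 construct; higher means lower luciferase signal from less NR2E3 corepressor binding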
NR2E3 ag-2: agonists of human nuclear receptor NR2E3; Q9Y5X4; GST-NR2E3/biotin-RetCOR TR-FRET, 1536-well; inhibition of corepressor binding, % at 4.78 µM; 320,000 compounds, 0.12% hits;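 active = percent inhibition above the cutoff of mean plus 3 SD of all tested compounds, set per screening campaign, cut at about 20% in these data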;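 note: 0% = DMSO wells and 100% = biotin wells as full block of FRET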
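Material: NR2E3–RetCOR corepressor complex / Amount: 1.35 nM GST-NR2E3 / Medium: Tris pH 7.5 / Compound: single nominal compound dose of 4.8 µM / Incubation: 5 h at 4 °C / Technique: TR-FRET, Eu(K)-anti-GST donor, streptavidin-D2 acceptor, ex 340, em 617/671 nm / Read-out basis: percent loss of FRET ratio relative to control wells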
Rev-erbA mod: modulates human Rev-erb alpha binding to DNA | P20393 | Rev-erbα–FITC-DNA binding, fluorescence polarization, 90 min | activity, % at 10 µM | 370,000 compounds, 0.79% hits | AID 1259318;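 active = activity above about 14%, limit read from the data; passing the limit was not always enough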;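 note: 0% = DMSO wells with 35 nM protein and 100% = DMSO wells with 750 nM protein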
NR2E3 ag confirm-1: confirmation of human NR2E3 nuclear receptor agonists | cell-free NR2E3 corepressor release, TR-FRET, 5 h | activation (reported as inhibition), % at 3.98 µM | 360 compounds, 39% hits | AID 2379 | shares compounds with NR2E3 ag-2; in the data active = activation above about 20%
PPARg-NCOR2 ag: releases PPARgamma from NCOR2 in NR2E3 counter-screen; shares compounds with NR2E3 ag-2; TR-FRET PPARg-NCOR2 coregulator interaction, biochemical; inhibition, % at 3.98 µM; 360 compounds, 45% hits; in the data active = inhibition above about 20%;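 note: 0% = DMSO vehicle and 100% = wells without protein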
NR2E3 ag confirm-2: NR2E3 agonism confirmed in two-hybrid assay; CHO-S mammalian two-hybrid NR2E3-NCOR, luciferase luminescence; inhibition, % at 3.98 µM; shares compounds with NR2E3 ag-1; 2,300 compounds, 51% hits;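 active = average inhibition above a cutoff equal to the mean inhibition of all tested compounds plus one SD, cut at about 70% in these data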;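 note: 0% = DMSO in NR2E3 cells and 100% = DMSO in cells lacking NR2E3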
GAL4-VP16 luc: reduces GAL4-VP16 reporter signal in NR2E3 counterscreen. shares compounds with NR2E3 ag-1. CHO-S GAL4-VP16 luciferase reporter, luminescence. inhibition, % at 3.98 µM. 2,300 compounds, 29% hits. AID 624379;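 active = mean inhibition above a cutoff equal to the average over all tested compounds plus one standard deviation, cut at about 70% in these data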;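 note: luciferase from a UAS reporter driven by GAL4-VP16 transactivation; 0% = DMSO with VP16-transfected cells and 100% = DMSO with cells lacking VP16; higher means less reporter light so more repression of VP16 activity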
PG9 bind confirm: PG9 antibody binding, confirmed; TR-FRET PG9 antibody binding, biochemical; AID 651571; inhibition, % at 6.7 µM; shares compounds with PG9 Ab binder; 1,500 compounds, 90% hits; in the data active = inhibition above about 9%
PGV04 Ab binding: binds control antibody PGV04 in PG9 binder counter-screen | shares compounds with PG9 Ab binder | TR-FRET PGV04 antibody-gp120 binding, biochemical | inhibition, % at 6.7 µM | 1,500 compounds, 95% hits | AID 651604; in the data active = inhibition above about 9.5%
rCAG bind conf: r(CAG) RNA repeat binding, confirmation; 4,300 compounds, 70% hits; TO-PRO-1 dye displacement fluorescence; inhibition, % at 3 µM; AID 652065; shares compounds with rCAG binder;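 active = inhibition above a per-plate cutoff, the mean inhibition of sample wells plus 3 SD, cut at about 35% in these data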;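 note: loss of TO-PRO-1 fluorescence as compound displaces dye from 1x1 AA loop RNA; 0% = DMSO only wells and 100% = 100 µM mitoxantrone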
dCAG dye counter: counter-screen for rCAG RNA binders: DNA CAG dye complex inhibitors. shares compounds with rCAG binder. d(CAG) DNA oligo TO-PRO-1 dye displacement, fluorescence. inhibition, % at 3 µM. 4,300 compounds, 94% hits;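 active = inhibition above its plate's cutoff, the mean test-well inhibition plus 3 SD, cut at about 4.8% in these data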;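 note: 0% = DNA dye mix with DMSO and 100% = 100 µM mitoxantrone; hits displace the dye from DNA and so lower well fluorescence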
NR1D1 mod conf: confirmation of modulators of human Rev-erb alpha DNA binding | shares compounds with Rev-erbA mod | Rev-erb alpha FITC-DNA binding, fluorescence polarization, 90 min | activation, % at 25 µM | 3,000 compounds, 61% hits | AID 1259319;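 active = activation at or above a set limit, or at least 3 SD above the negative control mean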;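 note: 0% = 35 nM protein with DMSO and 100% = 750 nM protein high control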
RORg DNA counter: RORgamma DNA-binding activity, dose-response counter-screen; IC50, µM; purified RORgamma protein-FITC-DNA binding, fluorescence polarization; 910 compounds, 8% hits; shares compounds with Rev-erbA mod;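 active = Compounds whose fitted half-maximal concentration for disrupting protein-DNA binding is below 10 micromolar; the record names Rev-erb in its text, so the target is in doubt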
An asterisk follows results filed as active; / = no result shown. This is a sample that favours compounds with a hit; in the whole collection about 2.6% have one here.

SMILES | rCAG binder | PG9 Ab binder | NR2E3 ag-1 | NR2E3 ag-2 | Rev-erbA mod | NR2E3 ag confirm-1 | PPARg-NCOR2 ag | NR1D1 mod conf | others
Cc1cccc(NC(=O)/C(=C\c2cccs2)NC(=O)c2ccccc2)c1 | / | / | 56 | 0 | / | / | / | / | NR2E3 ag confirm-2=6;GAL4-VP16 luc=-10
Brc1cc(Br)c2ncnc(N3CCCCC3)c2c1 | 1 | 38* | -16 | 34* | 76* | 34* | 29* | 40* | PG9 bind confirm=54*;PGV04 Ab binding=63*;RORg DNA counter=2.8*
Cc1nnc(NC(=O)C2CC(=O)N(c3ccc4c(c3)OCCO4)C2)s1 (stereo not given) | 0 | -3 | 10 | 6 | 7 | / | / | /
CCOc1cccc(C2C(C(=O)c3ccc(C)o3)=C(O)C(=O)N2CCCn2ccnc2)c1 (stereo not given) | 4 | 9.1* | -9 | 24* | 0 | 29* | 28* | / | PG9 bind confirm=15*;PGV04 Ab binding=19*
COc1ccccc1/C=C/C(=O)c1ccc(Cl)cc1 | 0 | 3 | -7 | 0 | -3 | / | / | /
COc1ccc2nc(C)cc(SCC(=O)Nc3c(C)cc(C)cc3C)c2c1 | 0 | -1 | -17 | 36* | 412* | -55 | -55 | 19*
O=C(Nc1ccc(N2CCN(C(=O)c3ccco3)CC2)cc1)c1ccc2c(c1)OCO2 | -4 | -1 | 52 | 0 | 0 | / | / | / | NR2E3 ag confirm-2=20;GAL4-VP16 luc=16
O=C(CNC(=O)c1ccco1)N/N=C/c1ccc(O)c([N+](=O)[O-])c1 | 5 | -4 | -1 | 4 | -4 | / | / | /
C=CCn1c(NC(=O)c2ccccc2Cl)c(C#N)c2nc3ccccc3nc21 | 69* | 3 | 7 | 38* | -1 | 8 | 42* | / | rCAG bind conf=67*;dCAG dye counter=29*
Cn1c(=O)c(C(=O)c2ccccc2)nc2ccccc21 | -3 | 0 | -14 | 1 | -1 | / | / | /
CCOC(=O)c1sc(=NC(=O)c2ccc(F)cc2)n(C)c1C | 0 | 0 | -82 | -1 | 15 | / | / | /
Cc1ccc(S(=O)(=O)NCCC(=O)NNC(=O)c2ccccc2Cl)cc1C | 0 | -1 | -38 | / | 8 | / | / | /
COc1cc(CCN=Cc2cccc(OC)c2O)c([N+](=O)[O-])cc1OC | 3 | 2 | / | / | 0 | / | / | /
Cc1cccc(C)c1NC(=O)COc1ccccc1C(=O)Nc1ccc(Br)cn1 | -1 | 62* | -30 | 44* | 118* | 42* | 49* | 92* | PG9 bind confirm=61*;PGV04 Ab binding=83*;RORg DNA counter=>40
O=S1(=O)C=C(Sc2ccc(Cl)cc2)c2ccccc2C1Cc1ccc(F)cc1 (stereo not given) | 6 | 1 | / | / | 9 | / | / | /
Cc1ccc(C(=O)Nc2nc3ccccc3c(=O)s2)cc1 | 2 | 73* | 6 | 23* | 69* | 43* | 46* | 35* | PG9 bind confirm=78*;PGV04 Ab binding=89*;RORg DNA counter=2.1*
CCc1cc2cc3c(cc2nc1SCC(=O)Nc1cc(C)on1)OCO3 | 1 | 21* | -14 | 23* | 211* | 51* | 62* | 158* | PG9 bind confirm=46*;PGV04 Ab binding=66*;RORg DNA counter=>40
O=C(CCCn1c(=S)[nH]c2cc3c(cc2c1=O)OCO3)NCc1cccc(Cl)c1 | 3 | 17* | 0 | 28* | 48* | 18 | 22* | 30* | PG9 bind confirm=13*;PGV04 Ab binding=23*;RORg DNA counter=>40
CC(O)(c1ccc(F)c(F)c1)c1nc(-c2cc3ccccc3o2)cs1 (stereo not given) | 4 | -2 | 58 | / | 12 | / | / | / | NR2E3 ag confirm-2=61;GAL4-VP16 luc=48
S=c1nc(SCc2ccccc2)[nH]c2ccccc12 | 22 | 7 | 68 | 35* | 29* | 36* | 55* | 10 | NR2E3 ag confirm-2=18;GAL4-VP16 luc=-40
Cc1sc2nc(SCC(=O)NCc3ccco3)n(Cc3ccccc3)c(=O)c2c1C | 8 | 20* | -36 | 38* | 37* | 7 | 9 | 31* | PG9 bind confirm=14*;PGV04 Ab binding=20*
CC1=NN(c2ccc(C)c(C)c2)C(=O)C1C(c1cccc(O)c1)C1C(=O)N(c2ccc(C)c(C)c2)N=C1C (stereo not given) | 70* | -2 | 28 | 21* | -1 | -4 | 6 | / | rCAG bind conf=78*;dCAG dye counter=37*
COc1ccc(NC(=O)N(C)C[C@H]2OCCCC[C@H](C)Oc3ccc(NC(=O)Nc4cccc5ccccc45)cc3C(=O)N([C@@H](C)CO)C[C@H]2C)cc1 | 18 | 1 | / | / | 12 | / | / | /
CCc1ccc(NC(=O)c2ccc(F)c(S(=O)(=O)NCC3COc4ccccc4O3)c2)cc1 (stereo not given) | 7 | -2 | 57 | -1 | 3 | / | / | / | NR2E3 ag confirm-2=55;GAL4-VP16 luc=46
CC(=O)N1CCN(C(=O)c2ccc(Cl)c(S(=O)(=O)N3CC(C)OC(C)C3)c2)CC1 (stereo not given) | 1 | -1 | 49 | / | -4 | / | / | / | NR2E3 ag confirm-2=0;GAL4-VP16 luc=4
Cn1cc(C(=O)c2ccc(Cl)cc2)cc1-c1nc2ccccc2n1C | 2 | -1 | 49 | 0 | -2 | / | / | / | NR2E3 ag confirm-2=36;GAL4-VP16 luc=42
COc1cc(OC)c(OC)cc1CNC(=O)c1ccc(COc2ccccc2)cc1 | 0 | -1 | 58 | 2 | 1 | / | / | / | NR2E3 ag confirm-2=37;GAL4-VP16 luc=39
CCCCCn1c(SCC#N)nc2cc(C(=O)NCC3CCCO3)ccc2c1=O (stereo not given) | -4 | 68* | 4 | 22* | 71* | 1 | 6 | 38*
O=C(CSc1nc(Cc2ccccc2)nc2ccccc12)Nc1ccc2c(c1)OCCO2 | 1 | 8 | 18 | 28* | 33* | -4 | 17 | 27*
O=C(CSc1ncnc2c1oc1ccccc12)Nc1ccccc1C(F)(F)F | 2 | 66* | 8 | 44* | 348* | 70* | 74* | 341* | PG9 bind confirm=27*;PGV04 Ab binding=75*
